Results as given in PMC4335074 (Clinical cancer research : an official journal of the …, 2014).
Read-outs that look alike come from different tables or passages of the source.

Key:
CYP3A4 = conditions: no reference given; cited from earlier work
pT70 4E-BP1 = assay: Immunoblotting of downstream signalling biomarkers in HCT116 cells; type: cell-based, Human; conditions: HCT116, 24 hours, immunoblot
Procedure, shortened: (§1)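 HCT116 colon cancer cells (KRAS G13D; from ATCC, STR-authenticated) were exposed for 24 h to the AKT-inhibitor test compound, the MEK-inhibitor test compound, or both together, each at set concentrations, before immunoblot analysis of phospho-markers.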

pS473 AKT [1] = assay: as above; type: cell-based, Human; conditions: HCT116, 24 hours, immunoblot
Procedure, shortened: as §1

[2] = test system: pS235/236 S6 ribosomal protein (S6RP); assay: as above; type: cell-based, Human; conditions: HCT116, 24 hours, immunoblot
Procedure, shortened: as §1

MEK = conditions: non-ATP competitive; cited from earlier work
pERK = conditions: at 6 hours, peripheral blood mononuclear cells and paired tumour biopsies; cited from earlier work
CYP2C19 = conditions: no reference given; cited from earlier work
[3] = Phase I combination study: pharmacokinetics; type: in vivo, human; conditions: for Cmax: selumetinib 100 mg QD, combination MTD cohort
P-glycoprotein = conditions: no reference given; cited from earlier work
CYP1A2 = conditions: no reference given; cited from earlier work
pT202/Y204 ERK = assay: Immunoblotting of downstream signalling biomarkers in HCT116 cells; type: cell-based, Human; conditions: HCT116, 24 hours, immunoblot
Procedure, shortened: as §1

[4] = selumetinib monotherapy, cited from earlier work
KRAS-mutant NSCLC = conditions: phase II, KRAS-mutant NSCLC patients; cited from earlier work
[5] = cited from earlier work
AKT 1 = conditions: cited from earlier work
AKT 3 = conditions: cited from earlier work
[6] = preclinical models; no reference given; cited from earlier work
pS473 AKT [7] = conditions: at 57 nmol/L MK-2206, preclinical models; no reference given; cited from earlier work
AKT 2 = conditions: cited from earlier work
tumour pS473 AKT = conditions: MK-2206 monotherapy 60 mg QOD; cited from earlier work

Cn1cnc2c(F)c(Nc3ccc(Br)cc3Cl)c(C(=O)NOCCO)cc21 [selumetinib]
Inhibition of CYP3A4 (CYP3A4): neither of these drugs is a potent inhibitor | Inhibition of pT70 4E-BP1 (pT70 4E-BP1): incompletely suppressed | Inhibition of pS473 AKT (pS473 AKT [1]): did not affect | Inhibition of pS235/236 S6RP [2]: incompletely suppressed | IC50 (MEK): 10 to 14 nM | Suppression of pERK (pERK): observed | Inhibition of CYP2C19 (CYP2C19): neither of these drugs is a potent inhibitor | Cmax ([3]; human, in vivo, oral, Cmax range): 554 to 2540 ng/mL | Cmax ([3]; human, in vivo, oral, Mean Cmax): 1140 ng/mL | P-glycoprotein inhibition (P-glycoprotein): not an inhibitor | P-glycoprotein substrate status (P-glycoprotein): substrates | Inhibition of CYP1A2 (CYP1A2): neither of these drugs is a potent inhibitor | Inhibition of pT202/Y204 ERK (pT202/Y204 ERK): blocked pT202/Y204 ERK completely | Established dose ([4]; freebase powder formulation, BID): 100 mg | Terminal t1/2 ([4]; hydrogen sulphate oral capsule): 5.3 h | Clinical toxicities [4]: acneiform dermatitis, diarrhoea, fatigue, nausea, and peripheral oedema | Dose-limiting toxicity (DLT) [4]: Rash

CC(=O)O[C@@]12CO[C@@H]1C[C@H](O)[C@@]1(C)C(=O)[C@H](O)C3=C(C)[C@@H](OC(=O)[C@H](O)[C@@H](NC(=O)OC(C)(C)C)c4ccccc4)C[C@@](O)([C@@H](OC(=O)c4ccccc4)[C@H]21)C3(C)C [docetaxel]
Median overall survival (OS) (KRAS-mutant NSCLC): 5.3 months | Progression free survival (KRAS-mutant NSCLC): 2.1 months

NC1(c2ccc(-c3nc4ccn5c(=O)[nH]nc5c4cc3-c3ccccc3)cc2)CCC1 [MK-2206]
Inhibition of CYP3A4 (CYP3A4): neither of these drugs is a potent inhibitor | Inhibition of pT70 4E-BP1 (pT70 4E-BP1): incompletely inhibited | Inhibition of pS473 AKT (pS473 AKT [1]): completely abrogated | Inhibition of pS235/236 S6RP [2]: no effect | Inhibition of CYP2C19 (CYP2C19): neither of these drugs is a potent inhibitor | Terminal half-life (t1/2) ([5]; MK-2206 monotherapy 60 mg QOD): 71.3 h | Maximum-tolerated dose (MTD) ([5]; MK-2206 monotherapy, QOD schedule): 60 mg | Maximum-tolerated dose (MTD) ([5]; MK-2206 monotherapy, weekly schedule): 200 mg | Clinical toxicities ([5]; MK-2206 monotherapy): erythematous maculopapular rash and stomatitis | Dose-limiting toxicity (DLT) ([5]; MK-2206 monotherapy): Rash | IC50 (AKT 1): […] | half-life ([3]; human, in vivo, oral): 61.7 ± 15.2 h | Patients achieving target steady-state trough concentration of >57 nmol/L ([3]; in 48 hours at the 135 mg QW MTD level): 100% | P-glycoprotein inhibition (P-glycoprotein): only a weak inhibitor | P-glycoprotein substrate status (P-glycoprotein): substrates | IC50 (AKT 3): 65 nM | Inhibition of CYP1A2 (CYP1A2): neither of these drugs is a potent inhibitor | MK-2206 concentrations associated with anti-tumour activity [6]: […] | Inhibition of pT202/Y204 ERK (pT202/Y204 ERK): no effect | Inhibition of pS473 AKT (pS473 AKT [7]): > 70% | IC50 (AKT 2): 12 nM | Median suppression of post-dose tumour pS473 AKT (tumour pS473 AKT): 81%
